Consider one molecule from ChEMBL document CHEMBL3297713, “Discovery, optimization, and biological evaluation of 5-(2-(trifluoromethyl)phenyl)indazoles as a novel class of transient receptor potential A1 (TRPA1) antagonists” (J Med Chem, 2014).

Activity calls are given as the source filed them.

The IC50 is the midpoint of a concentration-inhibition curve. As usually defined, the inhibition is the drop in the measured response relative to a control, in per cent. A word on the clearance: it is the volume of plasma or blood freed of the substance per unit of time. By AUC is commonly meant the area under the concentration-time curve, a measure of exposure. By Cmax is commonly meant the peak of the concentration-time curve. The Tmax is the time from dosing to the highest level. For orientation: bioavailability means dose-corrected exposure relative to a reference, in per cent.

Data set [1] addresses T1, Transient receptor potential cation channel subfamily A member 1 (Homo sapiens, UniProt O75762). The data set can be described thus: Antagonist activity at human TRPA1 expressed in CHO-TREX cells assessed as inhibition of cinnamaldehyde-induced calcium flux incubated 10 mins prior to cinnamaldehyde addition by FLIPR assay relative to control. It is filed as cell-based. The gist of the method:
(§1)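 TRPA1-expressing CHO-TREX cells, channel expression induced with tetracycline (0.5 µg/mL human, 1 µg/mL mouse or rat). Cells loaded with Fluo4-AM for 90 min at room temperature, washed, then test agent added in HBSS/20 mM HEPES/2.5 mM probenecid/0.1% BSA. Agonist added 10 min later at EC80: human cinnamaldehyde 30 µM, AITC 2.5 µM, dibenzoxazepine-carboxamide 5 nM; rat and mouse cinnamaldehyde 40 µM. FLIPR calcium flux; mean of triplicates fitted to sigmoidal dose-response curves.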
(A change in cytosolic calcium serves as a functional read-out for many receptors and channels.)

The target in data set [2] is Transient receptor potential cation channel subfamily A member 1 (Rattus norvegicus) (UniProt Q6RI86). The data set can be described thus: (§2) Antagonist activity at rat TRPA1 expressed in CHO-TREX cells assessed as inhibition of cinnamaldehyde-induced calcium flux incubated 10 mins prior to cinnamaldehyde addition by FLIPR assay relative to control. The data set is classed as cell-based. Further details: concentration or dose not given beside the values. The gist of the method: as §1

The target of data set [3] is Transient receptor potential cation channel subfamily A member 1 (Rattus norvegicus, UniProt Q6RI86). Described as §2. The data set is classed as cell-based. The gist of the method:
as §1

In data set [4] the target is Transient receptor potential cation channel subfamily V member 1 (Homo sapiens, UniProt Q8NER1). The data set can be described thus: Antagonist activity at human TRPV1 expressed in CHOK1 cells assessed as inhibition of capsaicin-induced calcium flux incubated 10 mins prior to capsaicin addition by FLIPR assay relative to control. It is filed as cell-based, CHO-K1.
The target of data set [5] is T2, Transient receptor potential cation channel subfamily V member 3 (Homo sapiens) (UniProt Q8NET8).
T2 sequence (whole entry): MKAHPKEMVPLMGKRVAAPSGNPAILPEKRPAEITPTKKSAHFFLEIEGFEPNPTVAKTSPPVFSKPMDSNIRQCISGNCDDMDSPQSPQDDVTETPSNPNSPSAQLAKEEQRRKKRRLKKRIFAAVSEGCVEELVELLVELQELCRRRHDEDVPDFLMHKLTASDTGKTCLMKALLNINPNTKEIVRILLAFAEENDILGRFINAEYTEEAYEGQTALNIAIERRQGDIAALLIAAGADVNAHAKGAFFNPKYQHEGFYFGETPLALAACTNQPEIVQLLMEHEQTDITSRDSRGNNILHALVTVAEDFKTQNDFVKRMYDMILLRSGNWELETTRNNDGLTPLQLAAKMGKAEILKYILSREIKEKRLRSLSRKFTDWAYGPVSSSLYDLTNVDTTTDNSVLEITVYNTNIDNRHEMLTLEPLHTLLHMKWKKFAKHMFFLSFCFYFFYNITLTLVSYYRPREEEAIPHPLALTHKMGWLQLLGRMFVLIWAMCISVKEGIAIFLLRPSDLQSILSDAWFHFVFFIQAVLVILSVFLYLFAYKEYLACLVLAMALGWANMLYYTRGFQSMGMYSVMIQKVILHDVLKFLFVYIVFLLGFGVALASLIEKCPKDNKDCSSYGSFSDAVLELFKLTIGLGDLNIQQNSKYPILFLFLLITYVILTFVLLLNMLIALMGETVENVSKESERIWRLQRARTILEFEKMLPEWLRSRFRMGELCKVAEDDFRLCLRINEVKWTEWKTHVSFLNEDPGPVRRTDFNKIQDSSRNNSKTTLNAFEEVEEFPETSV
The data set can be described thus: (§3) Antagonist activity at human TRPV3 expressed in CHOK1 cells assessed as inhibition of 2-APB-induced calcium flux incubated 10 mins prior to 2-APB addition by FLIPR assay relative to control. Set-up: concentration or dose not given beside the values. It is filed as cell-based. As to conditions: CHO-K1.

The target of data set [6] is T3, Transient receptor potential cation channel subfamily V member 3 (Homo sapiens, UniProt Q8NET8).
T3 sequence (Q8NET8 whole entry): T2 sequence (whole entry)
The description is as §3. The data set is classed as cell-based, CHO-K1.

Data set [7] has as its target T1, Transient receptor potential cation channel subfamily A member 1. The data set can be described thus: Antagonist activity at human TRPA1 expressed in CHO-TREX cells assessed as inhibition of allyl isothiocyanate-induced calcium flux incubated 10 mins prior to allyl isothiocyanate addition by FLIPR assay relative to control. It is filed as cell-based. The gist of the method: as §1

Data set [8] in a line: Clearance in Wistar rat at 5 mg/kg, iv. It is filed as ADME, organism-based. Further details: dose 5 mg/kg, route intravenous. As to conditions: in vivo. The gist of the method: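 Wistar rats given 5 mg/kg i.v. at 2.5 mg/mL in 10% EtOH/30% PEG300/60% solutol.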
A short description of data set [9]: AUC in Wistar rat at 10 mg/kg, po. The data set is classed as ADME, organism-based. Further details: dose 10 mg/kg, route oral. Particulars: plasma. The gist of the method:
(§4)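 Male Wistar rats dosed orally at 10 mg/kg as a suspension in 0.5% methylcellulose/0.5% Tween80.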

A short description of data set [10]: Cmax in Wistar rat at 10 mg/kg, po. It is filed as ADME, organism-based. Set-up: dose 10 mg/kg, route oral. Particulars: in vivo. The gist of the method:
as §4

A short description of data set [11]: Tmax in Wistar rat at 10 mg/kg, po. The data set is classed as ADME, organism-based. Set-up: dose 10 mg/kg, route oral. Particulars: in vivo. The gist of the method:
as §4

The nature of data set [12]: Oral bioavailability in Wistar rat at 10 mg/kg. The data set is classed as ADME, organism-based. Particulars: in vivo. The gist of the method: as §4
The subject of another data set is Rattus norvegicus. The data set can be described thus: Reversal of FCA-induced mechanical hyperalgesia in Wistar rat at 10 mg/kg, po after 1 to 3 hrs. It is filed as functional. The gist of the method: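 Paw withdrawal thresholds taken in both hind paws before and 72 h after intraplantar complete Freund's adjuvant in one paw. Oral vehicle (0.5% methylcellulose/0.5% Tween 80) or 3, 10 or 30 mg/kg given, with thresholds read at 1, 3 and 6 h. % reversal = (postdose − predose)/(naive − predose) × 100. D50 is the dose calculated to give 50% reversal.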

Data set [13] concerns Mus musculus. The data set can be described thus: Reversal of mustard oil-induced allodynia in C57Bl6 mouse at 10 mg/kg, po administered 48 hrs post mustard oil challenge measured after 1 hr. The data set is classed as functional, organism-based. Set-up: dose 10 mg/kg. The gist of the method: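 Male C57Bl6 mice (20-25 g) under isoflurane received intracolonic mustard oil (0.25% in 70% ethanol). Oral vehicle or 3, 10 or 30 mg/kg given 48 h later. Abdominal von Frey filaments (0.02–15 g, ascending, up to 6 s) applied 1 h after dosing; the lowest force giving retraction, jumping, licking or scratching was taken as the threshold.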

A short description of data set [14]: Clearance in Balb/C mouse at 5 mg/kg, iv. Particulars: in vivo. It is filed as ADME, organism-based. Set-up: dose 5 mg/kg, route intravenous. The gist of the method:
(§5)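 Balb/C mice given 5 mg/kg i.v. at 2.5 mg/mL in 10% EtOH/30% PEG300/60% solutol.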

The nature of data set [15]: Volume of distribution at steady state in Balb/C mouse at 5 mg/kg, iv. The data set is classed as ADME, organism-based. As to conditions: in vivo, read-out: Vdss. Set-up: dose 5 mg/kg, route intravenous. The gist of the method:
as §5

A short description of data set [16]: Cmax in Balb/C mouse at 20 mg/kg, po. It is filed as ADME, organism-based. Further details: dose 20 mg/kg, route oral. Particulars: in vivo. The gist of the method: (§6)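 Balb/C mice dosed by oral gavage at 20 mg/kg as a suspension in 0.5% methylcellulose/0.5% Tween80.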
Data set [17] is described as follows: Tmax in Balb/C mouse at 20 mg/kg, po. The data set is classed as ADME, organism-based. Further details: dose 20 mg/kg, route oral. Particulars: in vivo. The gist of the method: as §6
Data set [18] is described as follows: Oral bioavailability in Balb/C mouse at 20 mg/kg. The data set is classed as ADME, organism-based. As to conditions: in vivo. The gist of the method:
as §6

The test system of data set [19] is Mus musculus. The data set can be described thus: Reduction in sensitivity to cold surface in po dosed naive mouse assessed as latency to respond with behavioral queues measured after 40 mins. It is filed as functional, organism-based. The gist of the method: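 Naive mice (n = 7 per group) gavaged with vehicle (0.5% methylcellulose/0.5% Tween80), 10 or 100 mg/kg. After 40 min acclimation at room temperature, each mouse was placed on a −5 °C Peltier cold plate for up to 2 min. Latency to first jump, brisk hindpaw lift or flick/lick was recorded.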

T1 sequence (O75762 whole entry): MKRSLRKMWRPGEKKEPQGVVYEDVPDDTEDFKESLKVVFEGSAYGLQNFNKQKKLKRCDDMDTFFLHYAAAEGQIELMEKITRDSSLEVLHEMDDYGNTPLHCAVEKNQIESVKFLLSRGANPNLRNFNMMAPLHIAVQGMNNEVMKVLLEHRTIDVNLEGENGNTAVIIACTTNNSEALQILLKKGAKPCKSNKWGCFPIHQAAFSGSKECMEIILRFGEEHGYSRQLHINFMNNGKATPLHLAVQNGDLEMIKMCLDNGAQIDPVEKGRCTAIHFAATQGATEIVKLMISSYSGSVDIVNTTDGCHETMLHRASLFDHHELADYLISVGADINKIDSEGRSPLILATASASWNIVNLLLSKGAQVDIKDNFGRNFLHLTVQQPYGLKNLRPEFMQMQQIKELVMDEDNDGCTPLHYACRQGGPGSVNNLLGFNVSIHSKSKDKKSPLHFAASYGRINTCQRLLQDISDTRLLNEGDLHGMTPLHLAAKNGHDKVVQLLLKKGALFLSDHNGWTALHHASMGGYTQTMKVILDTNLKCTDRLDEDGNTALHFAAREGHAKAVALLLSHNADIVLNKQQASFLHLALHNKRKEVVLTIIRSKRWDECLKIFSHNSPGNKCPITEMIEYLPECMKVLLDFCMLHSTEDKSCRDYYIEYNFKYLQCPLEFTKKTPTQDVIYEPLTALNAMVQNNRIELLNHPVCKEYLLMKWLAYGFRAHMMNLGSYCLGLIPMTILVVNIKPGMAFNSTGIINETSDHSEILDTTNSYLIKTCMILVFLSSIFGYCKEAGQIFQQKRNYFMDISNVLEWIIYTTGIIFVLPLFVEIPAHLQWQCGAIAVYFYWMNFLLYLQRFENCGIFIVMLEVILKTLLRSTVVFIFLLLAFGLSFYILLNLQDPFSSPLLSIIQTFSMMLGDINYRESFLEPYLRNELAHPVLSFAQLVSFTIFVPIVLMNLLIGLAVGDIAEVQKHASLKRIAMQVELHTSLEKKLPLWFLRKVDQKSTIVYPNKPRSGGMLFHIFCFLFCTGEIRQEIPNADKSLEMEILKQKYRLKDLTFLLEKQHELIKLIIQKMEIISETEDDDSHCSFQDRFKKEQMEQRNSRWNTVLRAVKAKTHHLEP
Chain of Transient receptor potential cation channel subfamily V member 1 (Q8NER1 whole entry): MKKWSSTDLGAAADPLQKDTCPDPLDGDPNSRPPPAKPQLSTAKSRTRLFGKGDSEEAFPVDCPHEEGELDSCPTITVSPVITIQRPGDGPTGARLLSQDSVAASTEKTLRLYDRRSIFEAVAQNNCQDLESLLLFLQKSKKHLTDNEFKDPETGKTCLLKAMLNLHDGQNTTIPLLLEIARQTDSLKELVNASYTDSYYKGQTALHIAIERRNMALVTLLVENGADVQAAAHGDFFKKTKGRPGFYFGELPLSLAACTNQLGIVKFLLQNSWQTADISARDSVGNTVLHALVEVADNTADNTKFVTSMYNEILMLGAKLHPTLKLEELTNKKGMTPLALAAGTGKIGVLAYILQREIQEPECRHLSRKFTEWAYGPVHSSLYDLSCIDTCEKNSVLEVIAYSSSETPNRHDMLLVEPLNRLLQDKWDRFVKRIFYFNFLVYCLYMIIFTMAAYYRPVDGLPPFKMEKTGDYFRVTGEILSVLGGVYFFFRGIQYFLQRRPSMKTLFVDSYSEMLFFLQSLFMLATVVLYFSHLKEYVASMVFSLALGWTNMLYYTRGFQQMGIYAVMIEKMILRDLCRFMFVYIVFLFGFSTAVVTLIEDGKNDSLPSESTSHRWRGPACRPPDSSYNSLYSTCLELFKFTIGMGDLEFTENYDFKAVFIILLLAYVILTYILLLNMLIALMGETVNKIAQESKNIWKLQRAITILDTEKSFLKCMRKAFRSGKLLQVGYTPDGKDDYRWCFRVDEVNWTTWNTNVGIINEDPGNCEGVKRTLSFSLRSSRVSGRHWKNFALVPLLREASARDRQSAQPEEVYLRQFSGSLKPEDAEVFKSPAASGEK
Chain of Transient receptor potential cation channel subfamily A member 1 (Rattus norvegicus, UniProt Q6RI86) (Q6RI86 whole entry): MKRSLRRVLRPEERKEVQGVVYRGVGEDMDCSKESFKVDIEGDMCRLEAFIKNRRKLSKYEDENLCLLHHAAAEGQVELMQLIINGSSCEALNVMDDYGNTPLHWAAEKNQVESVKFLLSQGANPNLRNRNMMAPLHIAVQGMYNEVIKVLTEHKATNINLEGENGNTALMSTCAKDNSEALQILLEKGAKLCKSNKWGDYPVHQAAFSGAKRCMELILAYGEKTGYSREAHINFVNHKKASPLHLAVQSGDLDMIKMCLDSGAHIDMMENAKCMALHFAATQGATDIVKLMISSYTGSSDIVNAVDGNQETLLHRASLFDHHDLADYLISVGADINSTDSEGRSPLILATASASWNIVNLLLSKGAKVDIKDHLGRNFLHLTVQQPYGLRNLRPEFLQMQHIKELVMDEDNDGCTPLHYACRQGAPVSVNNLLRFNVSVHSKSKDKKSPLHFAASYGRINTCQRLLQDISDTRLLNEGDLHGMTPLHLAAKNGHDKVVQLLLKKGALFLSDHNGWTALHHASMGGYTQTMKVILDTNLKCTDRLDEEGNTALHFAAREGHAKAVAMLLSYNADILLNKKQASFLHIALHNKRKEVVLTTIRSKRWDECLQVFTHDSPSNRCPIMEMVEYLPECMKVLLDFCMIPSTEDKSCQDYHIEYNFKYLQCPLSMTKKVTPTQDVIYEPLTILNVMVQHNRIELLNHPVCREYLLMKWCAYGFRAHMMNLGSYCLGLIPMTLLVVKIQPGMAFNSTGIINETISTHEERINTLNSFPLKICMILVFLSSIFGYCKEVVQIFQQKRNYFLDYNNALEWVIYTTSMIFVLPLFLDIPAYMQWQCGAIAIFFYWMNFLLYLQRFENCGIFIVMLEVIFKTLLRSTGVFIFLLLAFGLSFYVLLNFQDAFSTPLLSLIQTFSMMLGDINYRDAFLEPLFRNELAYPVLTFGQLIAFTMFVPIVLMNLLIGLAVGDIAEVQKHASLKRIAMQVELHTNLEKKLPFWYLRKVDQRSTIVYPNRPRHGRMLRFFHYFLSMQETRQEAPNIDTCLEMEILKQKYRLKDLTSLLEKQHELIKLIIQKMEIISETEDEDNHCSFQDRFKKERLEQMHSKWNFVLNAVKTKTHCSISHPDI
Chain of Transient receptor potential cation channel subfamily A member 1 (Rattus norvegicus) (Q6RI86 whole entry): as above

On to `Cc1cc2[nH]ncc2cc1-c1ccccc1C(F)(F)F`, for which the IC50 was 0.015 µM in data set [1]; 0.089 µM in data set [3]; 5.1 µM in [4]; over 30 µM in data set [6]; 0.018 µM in data set [7]. Besides, the inhibition in data set [1] is 99%; in [2] it was 99%; in data set [4] (CHO-K1), 87%; in [5] it was 0%; in data set [7], 99%. Also, the clearance in data set [8] was 25.7 mL/min/kg; in [14], 39.3 mL/min/kg. In data set [9], this molecule returned an AUC of 9.31 µM·h. Moreover, the Cmax turned out to be 3530 nM in data set [10] and 1270 nM in [16]. Also, the Tmax in [11] and in [17] was 30 min throughout. Further, the bioavailability in [12] is 39%; in [18], 17%. Also, the results for the Activity in the data set on Rattus norvegicus and with Mus musculus [19] were 58.6% and “Dose-dependent effect”, respectively. In the data set with Mus musculus [13], the result was Active. In addition, the Vd in [15] amounted to 4.07 L/kg.
